Experimental data as given in ChEMBL document CHEMBL4680124, “2-Styryl-4-aminoquinazoline derivatives as potent DNA-cleavage, p53-activation and in vivo effective anticancer agents” (Eur J Med Chem, 2020).
Activity calls are given as the source filed them. The rule behind the calls is not given here.

Columns and labels:
A549 = assay: Cytotoxicity against human A549 cells expressing wild type p53 assessed as reduction in cell viability preincubated for 48 hrs and measured after 4 hrs by MTT assay; format: functional, cell-based
MGC-803 [1] = assay: Cell cycle arrest in human MGC-803 cells assessed as accumulation at S phase at 0.5 uM after 48 hrs by propidium iodide staining-based flow cytometric analysis (reference value: 45.1 %); format: functional
MGC-803 [2] = assay: Induction of apoptosis in human MGC-803 cells assessed as early apoptotic cells at 1 uM measured after 24 hrs by Annexin-V/propidium iodide staining-based flow cytometric analysis (Rvb =0.84%)
MGC-803 [3] = assay: Induction of apoptosis in human MGC-803 cells assessed as cell shrinkage at 0.5 to 2.5 uM incubated for 24 hrs by Hoechst 33258 staining based analysis; format: functional; conditions: dose 0.5-2.5 µM
How it was run: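 MGC-803 cells treated in six-well plates, fixed in 4% paraformaldehyde for 10 min, washed, stained with Hoechst 33258 for 5 min, and examined for nuclear morphology by fluorescence microscopy.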

MGC-803 [4] = assay: Induction of DNA damage in human MGC-803 cells assessed as increase in p53 level at 2.5 uM measured after 24 hrs by Western blot analysis; format: functional, cell-based
How it was run: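 MGC-803 cells (2×10^6) plated overnight, then treated for 24 h at 0.5, 1.0 or 2.5 µM (test agent) or 5.0 µM (comparator). Whole-cell lysates separated by SDS-PAGE, transferred to PVDF and probed with primary antibodies. AP-linked anti-rabbit IgG, ECL detection, β-actin loading control. Representative of three experiments.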

Calf thymus DNA = assay: Binding affinity to calf thymus DNA assessed as hypochromism by measuring absorption spectra at 20 uM incubated for 5 mins by UV-Vis absorption spectrometry; format: tissue-based; conditions: Bos taurus
How it was run: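 Compound at 20 µM in Tris-HCl buffer, 25 °C, titrated with ct-DNA at [DNA]/[compound] 0 to 1.0 in steps of 0.1. Absorption spectra recorded at 295–360 nm after 5 min equilibration following each addition.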

MGC-803 [5] = assay: Induction of apoptosis in human MGC-803 cells assessed as activation of caspase 3 at 2.5 uM incubated for 24 hrs by flow cytometric analysis (reference value: 1.47%); format: functional
MGC-803 [6] = assay: Induction of apoptosis in human MGC-803 cells assessed as necrotic cells at 1 uM measured after 24 hrs by Annexin-V/propidium iodide staining-based flow cytometric analysis (Rvb =6.05%)
MGC-803 [7] = assay: Induction of ROS generation in human MGC-803 cells assessed as intracellular ROS level at 0 to 2.5 uM after 24 hrs by DCFH-DA staining-based flow cytometric analysis; format: functional, cell-based; conditions: dose 0-2.5 µM
How it was run: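 MGC-803 cells treated at 0.5, 1.0 or 2.5 µM for 24 h, harvested, washed in cold PBS and loaded with DCFH-DA at 37 °C for 30 min in the dark. Washed three times in PBS; fluorescence read by flow cytometry. Representative of three experiments.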

MGC-803 [8] = assay: Cell cycle arrest in human MGC-803 cells assessed as accumulation at G1 phase at 0.125 uM after 48 hrs by propidium iodide staining-based flow cytometric analysis (reference value: 46.96 %); format: functional
MGC-803 [9] = assay: Induction of apoptosis in human MGC-803 cells assessed as late apoptotic cells at 2.5 uM measured after 24 hrs by Annexin-V/propidium iodide staining-based flow cytometric analysis (Rvb =0.93%)
[10] = Toxicity against BALB/c nude mouse xenografted with human MGC-803 cells assessed as body weight at 20 mg/kg, ip administered every 2 days and measured 3 times per week for 16 days; format: organism-based; conditions: in vivo, 384 h, time 16 day
How it was run: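 Male BALB/c nude mice, 6 weeks old, received 5×10^6 MGC-803 cells subcutaneously in the flank. At about 80 mm3, mice were randomized (n = 6/group). They were dosed i.p. every 2 days with vehicle (5% DMSO in saline, v/v) or drug in DMSO/saline at 1.0 or 2.0 mg/mL. Body weight was recorded three times weekly; mean ± SD.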

## NCCCCNc1nc(/C=C/c2ccc([N+](=O)[O-])cc2)nc2ccccc12
A549
  IC50: 5.48 µM
MGC-803 [1]
  Activity: 25.89%
MGC-803 [2]
  Activity: 27.5%
MGC-803 [3]
  Activity: Active
MGC-803 [4]
  Activity: Active
Calf thymus DNA
  Activity: Active
MGC-803 [5]
  Activity: 22.98%
MGC-803 [6]
  Activity: 2.21%
MGC-803 [7]
  Activity: Active
MGC-803 [8]
  Activity: 35.39%
MGC-803 [9]
  Activity: 55.9%
[10]
  Activity: Non-Toxic
